The text below walks through data of ChEMBL document CHEMBL1156222, “Tetrahydropyridine derivatives with inhibitory activity on the production of proinflammatory cytokines: part 2” (Bioorg Med Chem Lett, 2010).

As usually defined, the IC50 is the point on the concentration scale where inhibition reaches its midpoint. What is called inhibition is the drop in the measured response relative to a control, in per cent. The inhibition in vivo is the percentage by which the read-out fell short of the control.

In experiment [1] the test system is Blood. In words: Antiinflammatory activity in human whole blood assessed as inhibition of LPS-induced TNFalpha production after 6 hrs. The class given is functional, tissue-based. The gist of the method:
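Human whole blood was stimulated with LPS, and TNFα production was measured. % inhibition was plotted against log test concentration, and IC50 came from a least-squares linear regression. 95% confidence intervals were calculated by Fieller's theorem. Values are mean and S.D. of three to four determinations.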

Experiment [2] deals with Mus musculus. In words: Antiinflammatory activity in po dosed mouse assessed as inhibition of LPS-induced TNFalpha production administered 30 mins before LPS challenge measured after 1 hr by ELISA. It counts as functional. Particulars: read-out: ID50 (the source's name). The method in brief: (§1)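 LPS-induced TNFα production was measured in mice, with N = 5. Activity is reported either as ID50 or as % inhibition at a single 20 mg/kg dose.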
In general terms: An ELISA detects its analyte on a solid surface through an enzyme-linked reagent.

In experiment [3] the test system is Blood. The experiment can be described thus: Antiinflammatory activity in human whole blood assessed as inhibition of LPS-induced TNFalpha production at 10 uM after 6 hrs. The class given is functional. The gist of the method: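 Human whole blood was stimulated with LPS, and inhibition of TNFα production was measured at a single test concentration of 10 μM. Values are mean and S.D. of three to four determinations.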

The species entered for experiment [4] is Mus musculus. In words: Selectivity ratio of compound ID50 to 4-(2-(4-fluorophenyl)-4-(1,2,3,6-tetrahydropyridin-4-yl)-1H-pyrrol-3-yl)pyridine ID50 for antiinflammatory activity in mouse. It counts as functional.
Experiment [5] concerns Mus musculus. In words: Antiinflammatory activity in mouse assessed as inhibition of LPS-induced TNFalpha production at 20 mg/kg, po administered 30 mins before LPS challenge measured after 1 hr by ELISA. It counts as functional. The method in brief: as §1

In the case of `CC(C)(C)N1CC=C(c2c[nH]c(-c3ccc(F)cc3)c2-c2ccncc2)CC1`, in the experiment on Blood [1], the IC50 is greater than 10000 nM.

For `CC1CC(c2c[nH]c(-c3ccc(F)cc3)c2-c2ccncc2)=CCN1C` (configuration not stated), in the experiment with Mus musculus [2], the ED50 turned out to be 2.73 mg/kg. Besides, the 50% inhibitory concentration (IC50) in the experiment with Blood [1] was 1280 nM.

Turning to `C=CCC1C=C(c2c[nH]c(-c3ccc(F)cc3)c2-c2ccncc2)CCN1C` (configuration not stated), the inhibition at 10 µM with Blood [3] stood at 48.7%.

Regarding `CN1CCC(c2c[nH]c(-c3ccc(F)cc3)c2-c2ccncc2)=CC1Cc1ccccc1` (configuration not stated), the inhibition at 10 µM in the experiment with Blood [3] is 30.8%.

On to `CC1C=C(c2c[nH]c(-c3ccc(F)cc3)c2-c2ccncc2)CCN1` (configuration not stated), for which the ED50 with Mus musculus [2] is 2.29 mg/kg. In addition, the IC50 with Blood [1] was 710 nM.

In the case of `CCN1CCC(c2c[nH]c(-c3ccc(F)cc3)c2-c2ccncc2)=CC1C` (configuration not stated), the ED50 in the experiment on Mus musculus [2] was determined as 5.28 mg/kg. Also, the IC50 with Blood [1] was 1610 nM.

On to `CN1C(C)(C)C=C(c2c[nH]c(-c3ccc(F)cc3)c2-c2ccncc2)CC1(C)C`, for which the ED50 in the experiment with Mus musculus [2] amounted to 7.27 mg/kg. Besides, the IC50 in the experiment with Blood [1] is 8440 nM.

`CCCN1CCC(c2c[nH]c(-c3ccc(F)cc3)c2-c2ccncc2)=CC1C` (configuration not stated): the ED50 in the experiment with Mus musculus [2] stood at 2.79 mg/kg. Further, the half-inhibitory concentration (IC50) in the experiment on Blood [1] worked out at 440 nM.

`CC(C)N1CC=C(c2c[nH]c(-c3ccc(F)cc3)c2-c2ccncc2)CC1`: the ED50 with Mus musculus [2] was determined as 6.18 mg/kg. Besides, in the experiment with Blood [1], the IC50 was 980 nM.

Take `CCCN1CC=C(c2c[nH]c(-c3ccc(F)cc3)c2-c2ccncc2)CC1`: the ED50 in the experiment with Mus musculus [2] came to 6.75 mg/kg. In addition, in the experiment on Blood [1], the IC50 was determined as 520 nM.

Consider `CN1CC=C(c2c[nH]c(-c3ccc(F)cc3)c2-c2ccncc2)CC1`, for which the ED50 with Mus musculus [2] stood at 2.89 mg/kg. Moreover, the IC50 in the experiment with Blood [1] is 3960 nM. The Ratio in the experiment filed under Mus musculus [4] was greater than 2.

In the case of `CCN1CC=C(c2c[nH]c(-c3ccc(F)cc3)c2-c2ccncc2)CC1`, the ED50 with Mus musculus [2] was 6.67 mg/kg. In the experiment on Blood [1], the IC50 turned out to be 1210 nM.

`CC1C=C(c2c[nH]c(-c3ccc(F)cc3)c2-c2ccncc2)CCN1C` (configuration not stated): the ED50 with Mus musculus [2] was found to be 1.42 mg/kg. Also, the half-maximal inhibitory concentration (IC50) in the experiment on Blood [1] was determined as 630 nM.

Consider `CCCCCCCCN1CC=C(c2c[nH]c(-c3ccc(F)cc3)c2-c2ccncc2)CC1`, for which, in the experiment with Mus musculus [5], the inhibition in vivo at 20 mg/kg was found to be 45%. Also, the IC50 in the experiment with Blood [1] worked out at 1380 nM.

For `Fc1ccc(-c2[nH]cc(C3=CCN(Cc4ccccc4)CC3)c2-c2ccncc2)cc1`, in the experiment with Blood [1], the IC50 is greater than 30000 nM.
